T cruzi growth-1: T. cruzi intracellular proliferation inhibitors, primary screen, cell-based, beta-gal Tulahuen parasites, NIH3T3 host, luminescence | T. cruzi beta-gal in NIH3T3, GalScreen luminescence, 90 h | inhibition, % at 8.34 µM | actives 5.9% (n = 77,000);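 active = mean inhibition above about 93%, with at least 55% of replicates each passing it, limit read from the data, passing the limit was not always enough; inconclusive = only one of those two conditions holds; inactive = neither condition holds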
Pf Dd2 inh: P. falciparum Dd2 growth inhibitors, primary screen, SYBR Green fluorescence, single dose replicates | actives 2.3% (n = 94,000) | activity change, % at 10 µM | 72 h; stronger effect = lower value; in the data active = activity change below about -80%; inconclusive = no clear call, values can overlap the other calls
IDH1 mut inh: inhibitors of IDH1 R132H reductase, primary screen, biochemical, plate reader, single point | actives 0.18% (n = 70,000) | diaphorase/resazurin fluorescence, 60 min | inhibition, % at 10 µM | AID 624101, 2012; in the data active = inhibition above about 34%; inconclusive = no clear call, values can overlap the other calls; inactive = below about 11%;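 also: 0% = DMSO and 100% = no enzyme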
Target sequence (O75874 whole entry R132H): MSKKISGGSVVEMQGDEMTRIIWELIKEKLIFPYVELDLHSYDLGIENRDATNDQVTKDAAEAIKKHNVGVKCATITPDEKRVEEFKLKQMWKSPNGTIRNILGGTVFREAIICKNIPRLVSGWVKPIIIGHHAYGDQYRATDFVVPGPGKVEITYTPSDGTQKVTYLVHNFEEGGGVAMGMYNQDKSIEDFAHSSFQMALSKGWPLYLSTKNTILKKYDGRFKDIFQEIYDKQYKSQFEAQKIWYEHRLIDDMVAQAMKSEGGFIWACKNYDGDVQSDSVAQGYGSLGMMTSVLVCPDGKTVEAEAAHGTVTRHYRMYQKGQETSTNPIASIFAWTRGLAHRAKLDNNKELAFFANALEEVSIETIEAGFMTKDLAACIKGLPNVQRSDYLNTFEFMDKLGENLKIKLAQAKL
GASC1 inh: inhibitors of GASC-1 (KDM4C) histone demethylase, primary screen, biochemical, single concentration HTS; GST-KDM4C 2-372, H3K9me3 peptide, LANCE TR-FRET; inhibition, % at 12.5 µM; Lysine-specific demethylase 4C (Homo sapiens), Q9H3R0; actives 0.15% (n = 96,000); AID 720574, 2013;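 active = mean replicate inhibition above about 25%, with at least 55% of replicates also reaching it, limit read from the data, passing the limit was not always enough; inconclusive = only one of those two conditions met; inactive = neither condition met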
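Assay system: GST-GASC-1 enzyme fragment 2-372 | Amount: 10 nM enzyme | Medium: HEPES buffer, pH 7.5, plus ascorbate | Reagent: H3K9me3 peptide substrate, Fe(II), 2-oxoglutarate | Doses: Single-point compound screen | Incubation: 30 min demethylation and 1 h detection at room temperature | Measured by: LANCE TR-FRET, excitation 340 nm, emissions 618 and 671 nm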
T cruzi growth-2: T. cruzi intracellular proliferation inhibitors, confirmation, cell-based, NIH3T3 host, beta-gal parasite, luminescence, cherry-pick | inhibition, % at 8.35 µM | T. cruzi beta-gal in NIH3T3, GalScreen luminescence, 90 h | shares compounds with T cruzi growth-1 | actives 72% (n = 5,600);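 active = mean replicate inhibition above about 95% and at least 55% of replicates individually reaching it, limit read from the data; inconclusive = only one of the two criteria is met; inactive = neither criterion is met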
T cruzi growth-3: inhibitors of intracellular T. cruzi replication, confirmation, NIH3T3 host cells, beta-gal parasites, cherry-pick, set 2; AID 651740, 2012; shares compounds with T cruzi growth-1; inhibition, % at 2.09 µM; actives 21% (n = 5,600); T. cruzi beta-gal in NIH3T3, GalScreen luminescence, 90 h;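 active = mean inhibition above about 95%, with at least 55% of replicates also reaching it, limit read from the data; inconclusive = meets just one of the two conditions; inactive = meets neither condition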;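 also: plate controls were neutral control median for no effect and positive control median for full effect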
NIH3T3 tox: cytotoxicity in mouse NIH/3T3 fibroblasts, confirmation, cytotoxicity control for T. cruzi proliferation inhibitor project, cell-based, cherry-pick, single point | actives 14% (n = 5,600) | NIH/3T3 viability, CellTiter-Glo ATP luminescence, 90 h | cytotoxicity (signal decrease), % at 8.35 µM | AID 651742, 2012 | shares compounds with T cruzi growth-1;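 active = mean signal decrease across replicates above about 35% based on untreated-well scatter, with enough replicates individually passing, limit read from the data; inconclusive = no rule stated though some were filed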;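 also: 0% = median of neutral control wells and 100% = median of positive control wells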
NIH3T3 tox 2: NIH/3T3 fibroblast cytotoxicity, confirmation, cytotoxicity control, cell-based, cherry-pick, single point, set 2. NIH/3T3 viability, CellTiter-Glo ATP luminescence, 90 h. shares compounds with T cruzi growth-1. inhibition, % at 24.9 µM. actives 56% (n = 5,600). AID 651744, 2012;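 active = mean loss of cell viability signal at or above a set limit, and enough replicates individually reaching it; inconclusive = meets only the mean limit or only the replicate share; inactive = meets neither condition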;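 also: 0% = median of neutral control wells and 100% = median of positive control wells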
Active calls of the source: *. Only some compounds are listed: those with a hit (about 5.9% of all), similar ones and a draw of the others.

For O=C(C[C@H]1CC[C@@H]2[C@H](COC[C@@H](O)CN2Cc2ccc(Oc3ccccc3)cc2)O1)N1CCOCC1 the results were T cruzi growth-1 12, Pf Dd2 inh -16 and GASC1 inh 2.
C[C@@H]1CN([C@H](C)CO)C(=O)c2cc(NC(=O)Nc3ccc(C(F)(F)F)cc3)ccc2O[C@@H](C)CCCCO[C@@H]1CN(C)C(=O)C1CCCCC1 was read as T cruzi growth-1 121*, Pf Dd2 inh -84*, GASC1 inh 0, T cruzi growth-2 92, T cruzi growth-3 116*, NIH3T3 tox -12 and NIH3T3 tox 2 23.
O=C(CCCN1C(=O)c2ccccc2C1=O)Nc1ccc(Cl)c(C(F)(F)F)c1 was read as IDH1 mut inh 0.
O=C(C[C@H]1C[C@@H]2c3cc(NC(=O)C4CCOCC4)ccc3O[C@@H]2[C@@H](CO)O1)NCc1ccc(Oc2ccccc2)cc1 was read as T cruzi growth-1 156*, Pf Dd2 inh -69, IDH1 mut inh 0, GASC1 inh 0, T cruzi growth-2 33, T cruzi growth-3 -11, NIH3T3 tox -12 and NIH3T3 tox 2 12.
C[C@@H]1CN([C@H](C)CO)C(=O)Cc2cc(NS(C)(=O)=O)ccc2O[C@H]1CN(C)CC1CC1 was read as T cruzi growth-1 2, Pf Dd2 inh 40, IDH1 mut inh 2 and GASC1 inh 2.
Screening C[C@@H]1CN([C@@H](C)CO)S(=O)(=O)c2ccc(C#Cc3ccccn3)cc2O[C@H]1CN(C)Cc1ccccc1 returned T cruzi growth-1 86*, Pf Dd2 inh -73, IDH1 mut inh -2, GASC1 inh -43, T cruzi growth-2 inconclusive, T cruzi growth-3 103*, NIH3T3 tox 19 and NIH3T3 tox 2 33*.
For N#C[C@H]1[C@@H](c2ccccc2)[C@@H](CO)N1C(=O)Cc1ccccc1 the results were T cruzi growth-1 102*, Pf Dd2 inh 1, IDH1 mut inh 0, GASC1 inh -1, T cruzi growth-2 1, T cruzi growth-3 6, NIH3T3 tox -12 and NIH3T3 tox 2 -12.
`C[C@H]1CN([C@@H](C)CO)C(=O)c2cc(NC(=O)Nc3ccc(C(F)(F)F)cc3)ccc2O[C@H]1CN(C)Cc1ccc(C(=O)O)cc1` gave T cruzi growth-1 -42, Pf Dd2 inh -16 and GASC1 inh 8.
For C[C@@H]1CN([C@@H](C)CO)C(=O)c2cc(NS(=O)(=O)c3ccc(Cl)cc3)ccc2O[C@@H]1CN(C)Cc1ccc(C(F)(F)F)cc1 the results were T cruzi growth-1 126*, Pf Dd2 inh 8, IDH1 mut inh 1, GASC1 inh -4, T cruzi growth-2 96*, T cruzi growth-3 46, NIH3T3 tox 68* and NIH3T3 tox 2 104*.
`COc1ccc(NC(=O)Nc2ccc3c(c2)C(=O)N([C@@H](C)CO)C[C@H](C)[C@H](CN(C)Cc2ccc(C(F)(F)F)cc2)OCCCC[C@@H](C)O3)cc1` gave T cruzi growth-1 96*, Pf Dd2 inh -30, IDH1 mut inh 0, GASC1 inh 3, T cruzi growth-2 105*, T cruzi growth-3 102*, NIH3T3 tox 16 and NIH3T3 tox 2 6.
For C[C@H](CO)N1C[C@H](C)[C@H](CN(C)Cc2ccc(Oc3ccccc3)cc2)Oc2ccc(NC(=O)Cc3cn(C)c4ccccc34)cc2C1=O the results were T cruzi growth-1 inconclusive, Pf Dd2 inh -56, GASC1 inh -1, T cruzi growth-2 104*, T cruzi growth-3 59, NIH3T3 tox 24 and NIH3T3 tox 2 43*.
`Cc1cccc(CN(C)C[C@@H]2Oc3ncc(/C=C/c4ccccc4)cc3C(=O)N([C@H](C)CO)C[C@@H]2C)c1` gave T cruzi growth-1 86, Pf Dd2 inh -60, IDH1 mut inh 0 and GASC1 inh 1.
`C[C@H](CO)N1C[C@H](C)[C@@H](CN(C)CC2CCCCC2)OCCCC[C@H](C)Oc2ccc(NC(=O)Nc3ccc(F)cc3)cc2C1=O` gave T cruzi growth-1 114*, Pf Dd2 inh -70, IDH1 mut inh 0, GASC1 inh -1, T cruzi growth-2 98*, T cruzi growth-3 111*, NIH3T3 tox 24 and NIH3T3 tox 2 103*.
N#C[C@@H]1[C@@H](c2ccc(-c3ccc(F)cc3)cc2)[C@@H](CO)N1c1nc(-c2ccccc2)cs1 was read as T cruzi growth-1 105*, Pf Dd2 inh -40, GASC1 inh -3, T cruzi growth-2 108*, T cruzi growth-3 96*, NIH3T3 tox 16 and NIH3T3 tox 2 13.
Screening COc1ccc(OC)c(NC(=O)CN(c2cccc(Br)c2)S(C)(=O)=O)c1 returned IDH1 mut inh 0.
`C[C@H](CO)N1C[C@H](C)[C@H](CN(C)Cc2ccc(Cl)c(Cl)c2)Oc2ccc(NS(=O)(=O)c3ccc(F)cc3)cc2C1=O` gave T cruzi growth-1 27, Pf Dd2 inh 17, IDH1 mut inh 5 and GASC1 inh 0.
`CCNC(=O)C[C@@H]1C=C[C@H](NC(=O)NC2CCCCC2)[C@@H](CO)O1` gave Pf Dd2 inh 4, IDH1 mut inh 0 and GASC1 inh -2.
Screening CC(C)C#Cc1ccc2c(c1)O[C@H](CN(C)Cc1cccnc1)[C@H](C)CN([C@@H](C)CO)S2(=O)=O returned T cruzi growth-1 104*, Pf Dd2 inh -28, IDH1 mut inh 2, GASC1 inh 2, T cruzi growth-2 98*, T cruzi growth-3 56, NIH3T3 tox inconclusive and NIH3T3 tox 2 65*.

Bioassay records: PubChem BioAssay, Broad Institute
